In paper PMC7125830 (Antiviral Research, 1999):

Legend:
HSV-1 McKrae strain = assay: Plaque reduction assay, HSV-1 in Vero cells; format: cell-based, herpes simplex virus type 1; conditions: Human alphaherpesvirus 1, Vero, 96 h
Method in brief: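 Confluent Vero monolayers in 24-well plates infected with 100 pfu McKrae strain per well, adsorbed 1 h at 37°C, washed with Hanks' BSS. Agar overlay containing compound dilutions applied to triplicate wells, alongside triplicate cell and virus controls. Day 4: methanol:acetic acid (3:1) fixation, 1% crystal violet stain, plaque count. IC50 calculated from dose-response plots; selectivity index taken as TC50/IC50.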

Vero cells = assay: Initial cytotoxicity study; format: cell-based, African green monkey; conditions: at 100 μM concentration
Method in brief: (§1)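 Confluent monolayers in triplicate wells of 24-well plates, exposed to compounds diluted from 0.1M DMSO stocks in growth medium (final 10−4 M to 10−8 M). A DMSO co-solvent control was run for each dilution and compared with cell controls. Cytotoxicity scored by abnormal morphology: clumping, detachment or rounding up of cells. Scored +/−.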

A549 cells = assay: Initial cytotoxicity study; format: cell-based, Human; conditions: at 100 μM concentration
Method in brief: as §1

IC50 (HSV-1 McKrae strain) [nM] | SMILES | Cytotoxicity (Vero cells) | Cytotoxicity (A549 cells)
1800 | Nc1nc2c(ncn2COCCO)c(=O)[nH]1 [Acyclovir, acyclovir] | − (Vero cells) | –
– | Nc1ccn(C[C@@H](CO)OCP(=O)(O)O)c(=O)n1 [Cidofovir] | – | − (A549 cells)
